From publication PMC3103643 (Journal of natural products, 2011)

Legend:
[1] = test system: HT-29 (colon adenocarcinoma), MCF-7 (breast cancer), and MDA-MB-435 (melanoma); experiment: In vivo hollow fiber assay; parameters: species or system human; details: highest dose used 20 mg/kg; ip
Outline: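 Hollow fibers carried HT-29, MCF-7 and MDA-MB-435 cells. Test compounds and the paclitaxel positive control were dosed ip across 1–20 mg/kg.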

[2] = test system: HT-29 human colon cancer cells; experiment: Cytotoxicity assay; type: cell-based; details: three days incubation, SRB
Outline: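 HT-29 cells were trypsinized and seeded, then treated with test compound in DMSO at serial dilutions, with DMSO as negative control and paclitaxel as positive control, for three days at 37 °C, 5% CO2. Cells were fixed for 30 min at room temperature, washed, dried overnight and stained with SRB. Dye was solubilized in tris-base buffer and read at 515 nm. ED50 came from nonlinear regression, triplicates, two independent experiments.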

p65 subunit of NF-κB = p65 subunit of NF-κB (Homo sapiens, UniProt Q04206); experiment: Enzyme-based ELISA NF-κB p65 inhibition assay; details: read-out: NF-κB p65 inhibition IC50, HeLa cell nuclear extracts
Chain of p65 subunit of NF-κB (Q04206 whole entry): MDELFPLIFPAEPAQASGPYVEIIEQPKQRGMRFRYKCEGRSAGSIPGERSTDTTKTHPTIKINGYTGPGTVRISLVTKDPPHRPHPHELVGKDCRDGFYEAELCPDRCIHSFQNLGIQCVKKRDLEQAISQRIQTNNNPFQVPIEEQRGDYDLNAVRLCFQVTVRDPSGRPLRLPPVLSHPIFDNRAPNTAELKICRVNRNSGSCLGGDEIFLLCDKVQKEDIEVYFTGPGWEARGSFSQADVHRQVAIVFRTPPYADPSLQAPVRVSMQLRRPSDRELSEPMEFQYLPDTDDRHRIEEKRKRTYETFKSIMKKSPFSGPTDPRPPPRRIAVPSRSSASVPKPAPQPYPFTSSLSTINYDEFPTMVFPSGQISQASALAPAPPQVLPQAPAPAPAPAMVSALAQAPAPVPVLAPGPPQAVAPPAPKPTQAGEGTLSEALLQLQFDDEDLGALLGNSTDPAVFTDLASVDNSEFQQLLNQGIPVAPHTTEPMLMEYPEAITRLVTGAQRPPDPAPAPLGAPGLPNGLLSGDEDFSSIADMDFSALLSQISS

| Compound | activity in in vivo hollow fiber assay [1] | cytotoxicity ED50 towards HT-29 cells [2] [nM] | IC50 (p65 subunit of NF-κB) [nM] |
| --- | --- | --- | --- |
| COc1c(OC(C)=O)cc2oc3cc(OC(C)=O)c(CC=C(C)C)c(O)c3c(=O)c2c1CC=C(C)C [Compound 8, 3,6-di-O-acetyl-α-mangostin] | inactive | – | – |
| 1,3,7-trihydroxy-2,4-diisoprenylxanthone [Compound 5] | – | >10000 | 2900 |
